{
  "source": "ChEMBL document CHEMBL4680252",
  "about": "“Anti-norovirus activity of C7-modified 4-amino-pyrrolo[2,1-f][1,2,4]triazine C-nucleosides” (Eur J Med Chem, 2020)",
  "key": {"[1]": {"test": "Inhibition of recombinant Norovirus GII.4 C-terminal His6-tagged RNA-dependent RNA polymerase in Escherichia coli assessed as decrease in GTP incorporation incubated for 10 mins by scintillation counting method"}, "[2]": {"test": "Antiviral activity against murine Norovirus GV.1 infected in mouse RAW264.7 cells assessed as reduction in plaque formation incubated for 48 hrs by qRT-PCR analysis", "type": "functional, cell-based", "conditions": "GV.1, RAW264.7, 48 h"}, "[3]": {"test_system": "Norovirus", "test": "Antiviral activity against human Norovirus GI.1 infected in human HGT-1 cells assessed as reduction in virus replication incubated for 72 hrs by qRT-PCR analysis", "type": "functional, cell-based", "conditions": "GI.1, HGT-1, 72 h", "method_in_brief": "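HGT-1 cells stably carrying the GI.1 HuNoV replicon were seeded at 5,000/well in complete DMEM without G418. Serial compound dilutions were added after 24 h, followed by 72 h incubation and a PBS wash. Intracellular replicon RNA was quantified by qRT-PCR, normalised to β-actin by the Pfaffl method with per-run efficiencies. EC₅₀ is 50% reduction of relative replicon RNA.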"}, "[4]": {"test": "Cytotoxicity against mouse RAW264.7 cells assessed as reduction in cell viability incubated for 3 days by MTS assay", "type": "cell-based", "conditions": "time 3 day", "method_in_brief": "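Uninfected RAW 264.7 cells were exposed for 3 days to the same compound concentrations used in the MNV assay, then MTS read-out. Viability was expressed as % of untreated cells, and CC₅₀ is the concentration that reduced viable cells by 50%.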"}, "[5]": {"test": "Antiviral activity against murine Norovirus infected in mouse RAW264.7 cells assessed as reduction in virus-induced cytopathic effect incubated for 72 hrs by MTS assay", "type": "functional, cell-based", "conditions": "RAW264.7, 72 h", "method_in_brief": "(§1)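 RAW 264.7 cells (1 × 10⁴/well) infected with MNV-1.CW1 at MOI 0.001 alongside a compound dilution series (0.023–50 or 100 µg/mL; 8 concentrations). Incubated 3 days until CPE was complete in untreated infected wells. MTS/PMS added, OD read at 498 nm after 2 h. %CPE reduction taken against uninfected and infected untreated controls; EC₅₀ is 50% protection from CPE.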"}, "[6]": {"test": "Selectivity index, ratio of CC50 for mouse RAW264.7 cells to EC50 for antiviral activity against murine Norovirus infected in mouse RAW264.7 cells", "type": "toxicity, cell-based", "conditions": "read-out: Ratio CC50/EC50", "method_in_brief": "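Ratio of CC₅₀ (MTS, uninfected RAW 264.7, 3 days) to EC₅₀ (MNV CPE-reduction MTS assay in RAW 264.7, 3 days), calculated as CC₅₀/EC₅₀.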"}, "[7]": {"test_system": "Norovirus", "test": "Antiviral activity against human Norovirus", "type": "functional"}, "[8]": {"test": "Inhibition of mouse Norovirus RNA-dependent RNA polymerase assessed as decrease in GTP incorporation incubated for 10 mins by scintillation counting method"}, "[9]": {"test": "Inhibition of human Norovirus RNA-dependent RNA polymerase assessed as decrease in GTP incorporation incubated for 10 mins by scintillation counting method"}, "[10]": {"test_system": "Norovirus", "test": "Antiviral activity against human Norovirus infected in BJAB cells assessed as reduction in viral replication incubated for 3 days by qRT-PCR analysi", "type": "functional, cell-based", "conditions": "72 h"}, "[11]": {"test": "Antiviral activity against murine Norovirus infected in mouse RAW264.7 cells assessed as reduction in virus-induced cytopathic effect incubated for 3 days by MTS assay", "type": "functional, cell-based", "conditions": "RAW264.7, 72 h", "method_in_brief": "as §1"}},
  "data": [
    {"compound": "Cc1nc(-c2ccccc2)sc1C(=O)Nc1sc2c(c1C#N)CCC2", "values": [
      {"measurement": "IC50", "setting": "[1]", "value": 5, "unit": "µM"},
      {"measurement": "EC50", "setting": "[2]", "value": 4.8, "unit": "µM"}
    ]},
    {"compound": "Nc1ncnn2c([C@@H]3O[C@H](CO)[C@@H](O)[C@H]3O)ccc12", "values": [
      {"measurement": "EC50", "setting": "[3]", "value": 0.015, "unit": "µM"},
      {"measurement": "CC50 at 72 h", "setting": "[4]", "value": 0.14, "unit": "µM"},
      {"measurement": "EC50", "setting": "[5]", "value": 0.007, "unit": "µM"},
      {"measurement": "selectivity ratio", "setting": "[6]", "value": 20}
    ]},
    {"compound": "C[C@@]1(O)[C@H](O)[C@@H](CO)O[C@H]1c1cc(Cl)c2c(N)ncnn12", "values": [
      {"measurement": "CC50 at 72 h", "setting": "[4]", "value": 4.78, "unit": "µM"},
      {"measurement": "EC50", "setting": "[5]", "value": "> 4", "unit": "µM"}
    ]},
    {"compound": "Nc1ncnn2c([C@@H]3O[C@H](CO)[C@@H](O)[C@H]3O)cc(Br)c12", "values": [
      {"measurement": "EC50", "setting": "[3]", "value": "> 10", "unit": "µM"},
      {"measurement": "CC50 at 72 h", "setting": "[4]", "value": 0.45, "unit": "µM"},
      {"measurement": "EC50", "setting": "[5]", "value": 0.024, "unit": "µM"},
      {"measurement": "selectivity ratio", "setting": "[6]", "value": 19}
    ]},
    {"compound": "Nc1ncnc2c1c(Cl)cn2[C@@H]1O[C@H](CO)[C@@H](O)[C@H]1O", "values": [
      {"measurement": "CC50 at 72 h", "setting": "[4]", "value": 2.53, "unit": "µM"},
      {"measurement": "EC50", "setting": "[5]", "value": "> 2", "unit": "µM"}
    ]},
    {"compound": "C[C@H](NP(=O)(N[C@@H](C)C(=O)OCc1ccccc1)OC[C@H]1O[C@@H](c2cc(Cl)c3c(N)ncnn23)[C@H](O)[C@@H]1O)C(=O)OCc1ccccc1", "values": [
      {"measurement": "CC50 at 72 h", "setting": "[4]", "value": "> 10", "unit": "µM"},
      {"measurement": "EC50", "setting": "[5]", "value": "> 10", "unit": "µM"}
    ]},
    {"compound": "O=C(O)c1[nH]nnc1-c1ccccc1", "values": [
      {"measurement": "IC50", "setting": "[1]", "value": 9.2, "unit": "µM"},
      {"measurement": "EC50", "setting": "[2]", "value": 34.5, "unit": "µM"}
    ]},
    {"compound": "C[C@@]1(O)[C@H](O)[C@@H](CO)O[C@H]1c1ccc2c(N)ncnn12", "values": [
      {"measurement": "CC50 at 72 h", "setting": "[4]", "value": 23.7, "unit": "µM"},
      {"measurement": "EC50", "setting": "[5]", "value": 11.1, "unit": "µM"},
      {"measurement": "selectivity ratio", "setting": "[6]", "value": 2}
    ]},
    {"compound": "NC(=O)c1ncn([C@@H]2O[C@H](CO)[C@@H](O)[C@H]2O)n1", "note": "[RIBAVIRIN]", "values": [
      {"measurement": "EC50", "setting": "[7]", "value": 43, "unit": "µM"}
    ]},
    {"compound": "Cc1ccc(C(=O)Nc2ccc(S(=O)(=O)O)c3cc(S(=O)(=O)O)cc(S(=O)(=O)O)c23)cc1NC(=O)c1cccc(NC(=O)Nc2cccc(C(=O)Nc3cc(C(=O)Nc4ccc(S(=O)(=O)O)c5cc(S(=O)(=O)O)cc(S(=O)(=O)O)c45)ccc3C)c2)c1", "note": "[SURAMIN]", "values": [
      {"measurement": "IC50", "setting": "[8]", "value": 0.07, "unit": "µM"},
      {"measurement": "IC50", "setting": "[9]", "value": 0.025, "unit": "µM"}
    ]},
    {"compound": "Nc1ncnn2c([C@H]3O[C@@H](CO)[C@H](O)[C@@H]3O)cc(Cl)c12", "values": [
      {"measurement": "CC50 at 72 h", "setting": "[4]", "value": "> 100", "unit": "µM"},
      {"measurement": "EC50", "setting": "[5]", "value": "> 100", "unit": "µM"}
    ]},
    {"compound": "O=C(Nc1cccc(C(=O)Nc2ccc(S(=O)(=O)O)c3cc(S(=O)(=O)O)cc(S(=O)(=O)O)c23)c1)Nc1cccc(C(=O)Nc2ccc(S(=O)(=O)O)c3cc(S(=O)(=O)O)cc(S(=O)(=O)O)c23)c1", "values": [
      {"measurement": "IC50", "setting": "[8]", "value": 0.2, "unit": "µM"},
      {"measurement": "IC50", "setting": "[9]", "value": 0.071, "unit": "µM"}
    ]},
    {"compound": "Nc1ncnn2c([C@@H]3O[C@H](CO)[C@@H](O)[C@H]3O)cc(I)c12", "values": [
      {"measurement": "EC50", "setting": "[3]", "value": "> 10", "unit": "µM"},
      {"measurement": "CC50 at 72 h", "setting": "[4]", "value": 0.78, "unit": "µM"},
      {"measurement": "EC50", "setting": "[5]", "value": 0.035, "unit": "µM"},
      {"measurement": "selectivity ratio", "setting": "[6]", "value": 22}
    ]},
    {"compound": "C[C@@]1(O)[C@H](O)[C@@H](CO)O[C@H]1n1ccc(N)nc1=O", "values": [
      {"measurement": "EC50", "setting": "[7]", "value": 8.2, "unit": "µM"},
      {"measurement": "EC50", "setting": "[10]", "value": 0.3, "unit": "µM"},
      {"measurement": "EC50", "setting": "[11]", "value": 2, "unit": "µM"}
    ]},
    {"compound": "C[C@@]1(F)[C@H](O)[C@@H](CO)O[C@H]1n1ccc(N)nc1=O", "values": [
      {"measurement": "EC50", "setting": "[7]", "value": 3.2, "unit": "µM"}
    ]},
    {"compound": "Nc1ncnn2c([C@H]3O[C@@H](CO)[C@H](O)[C@@H]3O)ccc12", "values": [
      {"measurement": "CC50 at 72 h", "setting": "[4]", "value": "> 100", "unit": "µM"},
      {"measurement": "EC50", "setting": "[5]", "value": "> 100", "unit": "µM"}
    ]},
    {"compound": "Nc1ncnn2c([C@@H]3O[C@H](CO)[C@@H](O)[C@H]3O)cc(Cl)c12", "values": [
      {"measurement": "EC50", "setting": "[3]", "value": "> 10", "unit": "µM"},
      {"measurement": "CC50 at 72 h", "setting": "[4]", "value": "> 0.01", "unit": "µM"},
      {"measurement": "EC50", "setting": "[5]", "value": 0.007, "unit": "µM"},
      {"measurement": "selectivity ratio", "setting": "[6]", "value": "> 1"}
    ]}
  ]
}
